Assay results published in ChEMBL document CHEMBL3792272, “Discovery of Potent and Orally Active Lipoprotein-Associated Phospholipase A2 (Lp-PLA2) Inhibitors as a Potential Therapy for Diabetic Macular Edema” (J Med Chem, 2016).

Tests used:
Format in all cases: ADME, organism-based
[1] = AUC (0 to 24 hrs) in Sprague-Dawley rat at 10 mg/kg, iv after 5 mins to 24 hrs by LC-MS/MS analysis; parameters: time < 24 hr, dose 10 mg/kg, route intravenous; details: in vivo
Summary of the method: (§1)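 Male SD rats, n=5 per group, single iv bolus: 5 mg/kg in 5% DMSO/5% Tween-80 in saline, or 10 mg/kg tartrate salt in water. Plasma sampled predose and at 5, 15, 30 min and 1, 3, 5, 7, 24 h. Drug measured by LC-MS. Parameters by noncompartmental analysis of mean concentrations.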

[2] = Volume of distribution at steady state in Sprague-Dawley rat at 10 mg/kg, iv after 5 mins to 24 hrs by LC-MS/MS analysis; details: in vivo, read-out: Vdss; summary of the method: as §1
[3] = AUC (0 to 24 hrs) in Sprague-Dawley rat at 50 mg/kg, po after 0.5 to 24 hrs by LC-MS/MS analysis; parameters: time < 24 hr, dose 50 mg/kg, route oral; details: in vivo
[4] = Cmax in Sprague-Dawley rat at 50 mg/kg, po after 0.5 to 24 hrs by LC-MS/MS analysis; parameters: dose 50 mg/kg, route oral; details: in vivo
[5] = Tmax in Sprague-Dawley rat at 50 mg/kg, po after 0.5 to 24 hrs by LC-MS/MS analysis; details: in vivo

Q: With `CCN(CC)CCN(Cc1ccc(-c2ccc(C(F)(F)F)cc2)cc1)C(=O)Cn1c(SCc2ccc(F)cc2)nc(=O)c2c1CCC2` [DARAPLADIB] as the compound, how does the AUC(0-t) at 24 h [1] read?
A: 1200 ng·h/mL

Q: And the Vd [2]?
A: 34.4 L/kg

Q: And the AUC(0-t) at 24 h [3]?
A: 1300 ng·h/mL

Q: What about the Cmax [4] of the same compound?
A: 115 ng/mL

Q: What about the Tmax [5] of the same compound?
A: 4.2 h
